The source of these data is ChEMBL document CHEMBL1157679, “Substituted aryl malonamates as new serine beta-lactamase substrates: structure-activity studies” (Bioorg Med Chem, 2010).

Assay [1] in a line: Ratio of Kcat to Km for beta-lactamase TEM-2. Summed up:
(§1)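 Steady-state kinetics in 100 mM MOPS, pH 7.5, 25 °C. Substrate stocks were made in DMSO and diluted into buffer to a final DMSO below 5%. Initial rates of enzyme-catalysed turnover were followed spectrophotometrically. Steady-state parameters were derived from these initial rates. Buffer hydrolysis of the substrates was measured separately as pseudo-first-order rate constants.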

Assay [2] is described as follows: Activity at beta-lactamase TEM-2 by spectrophotometry. The procedure, abridged: as §1
The nature of assay [3]: Inhibition of beta-lactamase TEM-2 assessed as inhibition of cephalothin turnover by spectrophotometry. Summed up:
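TEM-2 enzyme (0.2 μM) was incubated with 3 mM inhibitor in 100 mM MOPS, pH 7.5, at 25 °C (DMSO below 5% final). Residual activity against 0.2 mM cephalothin was read spectrophotometrically over incubation time. Exponential fitting gave pseudo-first-order inactivation constants, which were converted to second-order rate constants.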

In the case of `O=C(O)c1cccc(OC(=O)C2Cc3ccccc3N(Cc3ccccc3)C2=O)c1` (centres undefined), the kcat/Km in assay [1] is under 0.9 M⁻¹ s⁻¹.
What is called Km is the substrate concentration at which the rate is half of its maximum. Take `O=C(O)c1cccc(OC(=O)C2CCN(Cc3ccccc3)C2=O)c1` (centres undefined): in assay [2], the Km is over 220 µM and the kcat is over 1.1 ×10⁻⁴ /s. Moreover, the kcat/Km in assay [1] was 0.54 M⁻¹ s⁻¹.
`CO[C@@H](C(=O)NCc1ccccc1)C(=O)Oc1cccc(C(=O)O)c1`: in assay [1], the kcat/Km was under 6 M⁻¹ s⁻¹.
For the compound `O=C(O)c1cccc(OC(=O)C(Cc2ccccc2)C(=O)NCc2ccccc2)c1` (centres undefined), in assay [2], the Km is over 200 µM and the kcat was over 9.4 ×10⁻⁴ /s. For the same compound, the kcat/Km in assay [1] was found to be 4.7 M⁻¹ s⁻¹.
Consider `O=C(CP(=O)(O)Oc1cccc(C(=O)O)c1)NCc1ccccc1`, for which the kcat/Km in assay [3] is under 1 M⁻¹ s⁻¹.
In the case of `C[C@H](C(=O)NCc1ccccc1)C(=O)Oc1cccc(C(=O)O)c1`, in assay [2], the Km was over 200 µM and the kcat was over 7.2 ×10⁻⁴ /s. Besides, the kcat/Km in assay [1] came out at 3.6 M⁻¹ s⁻¹.
Taken in the same sequence, the figures for `O=C(CC(=O)N(Cc1ccccc1)Cc1ccccc1)Oc1cccc(C(=O)O)c1` were 1800 µM, 0.21 s⁻¹ and 1.2 ×10² /s/M.
Taken in the same sequence, the figures for `O=C(CC(=O)Oc1cccc(C(=O)O)c1)NCc1ccccc1` were 1.42 µM, 28 s⁻¹ and 1.95 ×10⁴ /s/M.
`CN(Cc1ccccc1)C(=O)CC(=O)Oc1cccc(C(=O)O)c1`: in assay [1], the kcat/Km was under 0.2 M⁻¹ s⁻¹.
